Only some compounds are listed: those with a hit (about 1.2% of all), similar ones and a draw of the others.
CTSL1 counter = Fasciola hepatica cathepsin L1 inhibitors, primary screen, counter-screen for PFM18AAP inhibitor project, biochemical, QFRET, fluorogenic peptide substrate; recombinant F. hepatica cathepsin L1, Z-Leu-Arg-MCA fluorescence; inhibition, % at 5.96 µM; actives 0.49% (n = 300,000);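 active = inhibition above the mean of all tested compounds plus 3 SD, set per screening campaign, cut at about 17% in these data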;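 also: 0% = plate median of test compound wells and 100% = 1 µM Z-Phe-Ala-diazomethylketone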
ASAP1 inh = inhibitors of human ASAP1 ArfGAP activity, primary screen, biochemical, fluorescence polarization | ASAP1-stimulated ARF1 GTP hydrolysis, GDP FP detection | inhibition, % at 16.5 µM | actives 0.19% (n = 360,000); in the data active = inhibition above about 25%;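 also: 0% = vehicle with enzyme and substrate and 100% = no enzyme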
Target sequence (Q9ULH1 325-724 limits assumed): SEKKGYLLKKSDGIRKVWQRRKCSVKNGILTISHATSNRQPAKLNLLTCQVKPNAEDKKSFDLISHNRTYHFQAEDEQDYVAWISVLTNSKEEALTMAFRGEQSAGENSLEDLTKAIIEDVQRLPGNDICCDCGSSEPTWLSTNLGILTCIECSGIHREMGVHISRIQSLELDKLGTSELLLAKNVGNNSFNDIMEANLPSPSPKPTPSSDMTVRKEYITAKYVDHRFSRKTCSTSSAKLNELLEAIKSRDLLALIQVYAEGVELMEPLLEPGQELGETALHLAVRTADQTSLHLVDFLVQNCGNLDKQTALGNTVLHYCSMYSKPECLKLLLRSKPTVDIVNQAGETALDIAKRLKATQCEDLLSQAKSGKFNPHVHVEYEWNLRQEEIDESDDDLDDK
NPR2 activator = human GC-B receptor activators, primary screen, HEK293 GC-B cells, cGMP TR-FRET, EC30 CNP | 0% at EC30 CNP, 100% saturating CNP | actives 0.11% (n = 370,000) | activation, % at 10 µM;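 active = activation at 10 µM reaching about 35% in either raw or pattern-adjusted values, limit read from the data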
core dimer inh = inhibitors of HCV core protein dimerization, primary screen, biochemical, TR-FRET, high-throughput; TR-FRET GST/Flag-core106 dimerization, 1536-well; inhibition, % at 5 µM; actives 0.33% (n = 300,000); AID 1899, 2009;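 active = inhibition above the mean of all tested compounds plus 3 SD, set per screening campaign, cut at about 45% in these data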
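System – GST-tagged and Flag-tagged HCV core protein residues 1-106 · Repeats – one well for each compound · Technique – TR-FRET 671 and 617 nm emission · Doses – one concentration, 5 µM, in 0.5% DMSO · Times – 4 h, 22.5 °C incubation · Also added – Eu donor and XL665 acceptor anti-tag antibodies · Measure – percent inhibition of core106 dimerization signal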
ARFGAP1 inhibitor = inhibitors of rat ARFGAP1 GAP activity, primary screen, biochemical, fluorescence polarization, GDP tracer. ADP-ribosylation factor GTPase-activating protein 1 (Rattus norvegicus), Q62848. Arfgap1-stimulated ARF1 GTP hydrolysis, GDP FP detection. inhibition, % at 16.5 µM. actives 0.26% (n = 360,000). AID 651572, 2012;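 active = inhibition above a per-plate limit, mean inhibition of low control wells plus 3 SD, cut at about 25% in these data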;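 also: 0% = DMSO wells with enzyme and 100% = wells lacking Arfgap1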
Target sequence (Q62848 1-136 limits assumed): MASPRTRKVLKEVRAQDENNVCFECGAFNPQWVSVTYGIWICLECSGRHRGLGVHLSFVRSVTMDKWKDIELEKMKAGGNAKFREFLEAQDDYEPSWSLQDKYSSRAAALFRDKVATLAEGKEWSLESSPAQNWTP
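Repeats: one replicate per compound; assay system: rat Arfgap1 catalytic domain, aa 1-136; times: enzyme reaction 120 min at 25 °C after 20 min preincubation; detection: FP of antibody-bound GDP Alexa 633 tracer, ex 620/em 688 nm; benchmarks: high control wells lacking Arfgap1, low control full reaction with DMSO; reagent: human ARF1(Δ1-17)-GTP substrate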
GC-A act = GC-A stimulated cGMP production enhancers – HEK293 GC-A cells, cGMP TR-FRET, EC30 ANP, primary screen | AID 1671463, 2021 | activation, % at 10 µM | 0% at EC30 ANP, 100% saturating ANP | Atrial natriuretic peptide receptor 1 (Homo sapiens), P16066 | actives 0.14% (n = 370,000); in the data active = activation above about 40%
* hit, by the source's call; nt = not tested or not shown.

SMILES	CTSL1 counter	ASAP1 inh	NPR2 activator	core dimer inh	ARFGAP1 inhibitor	GC-A act
O=C(COc1ccccc1[N+](=O)[O-])N/N=C/C=C/c1ccco1	3	7	-3	3	10	2
CC1CCN(c2ccccc2NC(=O)c2ccc(F)cc2)CC1	18*	7	-2	1	3	-1
CC1CCCC(NCC(O)COC(c2ccc(F)cc2)c2ccc(F)cc2)C1C (stereo not given)	-1	-13	-7	-1	3	-29
COc1cccc(C(=O)Nc2cccc(-c3ccc4nncn4n3)c2)c1OC	2	4	9	6	2	6
O=C(OCC(=O)c1ccc(Cl)cc1Cl)c1ccc2c(c1)C(=O)N(c1cccc3ncccc13)C2=O	-1	114*	-3	5	-3	8
N#Cc1nc(N2CCCCC2)nc(N2CCOCC2)n1	76*	1	-8	2	3	3
O=C(COC(=O)CNC(=O)c1cccc(F)c1)NCCC1=CCCCC1	22*	-7	-2	1	9	4
O=[N+]([O-])c1ccc(Cl)c2c1C1C=CCC1C(c1ccccn1)N2 (stereo not given)	6	6	-5	58*	-10	-13
CCOc1ccc2nc(N/C(N)=N/C(=S)Nc3cccc(OC)c3)nc(C)c2c1	23*	7	9	27	-6	1
COc1cccc(/C=C2\N=C(C3CCCCC3)OC2=O)c1OC	20*	-1	-4	1	3	-12
COCCN1C(=O)Cc2c1nc(N)c1c(N)nc(N3CCN(c4ccc(F)cc4)CC3)c(C#N)c21	1	1	7	28	3	2
O=C(CCCN1C(=O)C2CCCCN2C1=O)N1CCN(c2ccc([N+](=O)[O-])cc2)CC1 (stereo not given)	20*	4	-3	-1	4	4
O=C(/C=C/c1ccco1)NCC1CCCO1 (stereo not given)	34*	-3	6	0	5	7
CCN(c1ccccc1)S(=O)(=O)c1ccc(NC(=O)c2nc(S(C)(=O)=O)ncc2Cl)cc1	-9	nt	nt	12	nt	nt
CCCCc1cc(=O)oc2cc(OCC(=O)N3CCC(C(=O)O)(c4ccccc4)CC3)ccc12	20*	0	0	9	-5	5
COC(C[C@@H]1O[C@H]1[C@@H](O)[C@@H](C)OCc1ccccc1)OC	nt	-14	2	nt	0	1
CCCCOc1ccc(NC(=O)c2cnc(C)cn2)cc1	0	-6	0	-3	9	2
O=C1CC(c2ccco2)Cc2nc(Nc3nc(-c4ccccc4)c4ccccc4n3)ncc21 (stereo not given)	1	-6	-1	59*	8	-5
Cc1ccc(-c2ccc(/C=C/C(=O)c3ccccc3)o2)cc1	41*	-13	3	20	-4	1
NCCCCCc1nnc(SCC(=O)Nc2cccc(Cl)c2)o1	17*	-3	3	-3	4	-1
CSCCC(NS(=O)(=O)c1ccc2c(c1)c(=O)n(C)c(=O)n2C)C(=O)NC1CCN(Cc2ccccc2)CC1 (stereo not given)	40*	-15	4	-2	2	-2
COc1cc2c(C#CCCO)c(-c3ccc(C#N)cc3)oc(=O)c2cc1OC	nt	21	5	nt	9	5
CCc1ccc(C(=O)COC(=O)CNC(=O)C2CCCCC2)cc1	nt	3	5	nt	-4	3
COC(=O)c1ccc2nc(-c3ccccc3)c(Cc3ccc(C)cc3)n2c1	nt	-8	39*	nt	0	30
CCSc1nnc(NC(=O)C2Cc3ccccc3CN2S(=O)(=O)CC)s1 (stereo not given)	1	0	6	49*	7	-5
SMILES	CTSL1 counter	ASAP1 inh	NPR2 activator	core dimer inh	ARFGAP1 inhibitor	GC-A act
Cc1cc2ccccn2c1C(=O)c1ccc(Cl)c([N+](=O)[O-])c1	6	-2	-7	0	4	-8
O=C(NCc1ccc(F)cc1)c1cccc2c1C(=O)N(Cc1cccnc1)C2	0	-16	2	4	6	-1
CCn1nc([N+](=O)[O-])c2c(-c3nc4ccccc4o3)c(N)n(CCCOC)c2c1=O	-1	17	5	3	2	46*
COc1ccc(-c2ccc(SCC(=O)NCC3CCCO3)nn2)cc1OC (stereo not given)	-9	-8	2	-1	-3	2
CSc1nc(N(C)C)nc(N(C#N)CCOC(C)=O)n1	-4	-6	0	0	4	-3
C=CCn1c(N)c(C(=O)NCCC2=CCCCC2)sc1=S	3	1	38*	-6	15	31
CCn1cc(C(=O)NCc2ccc3c(c2)OCO3)c(=O)c2cc(S(=O)(=O)N(C)C)ccc21	18*	-11	-1	-8	-3	-3
COc1ccc(NC(=O)CCNC(=O)N2CC(=O)Nc3ccccc32)cc1	nt	-12	-4	nt	-14	1
CSc1ccccc1OCc1cc(C(=O)N[C@H]2CCCCNC2=O)no1	-2	10	2	8	1	62*
CCN(CC)CCCN(C(=O)c1ccc(Br)cc1)c1nc(-c2ccc(OC)cc2)cs1	-4	0	-5	2	-3	-38
Cc1nc(=O)c(-c2ccccc2)c(C)n1-c1ccc(O)cc1	1	-2	4	1	3	3
Cc1nc2ccc(NC(=O)c3cc([N+](=O)[O-])cc([N+](=O)[O-])c3Cl)cc2s1	-1	12	21	15	-7	80*
Cc1cc(NC(=O)CSc2nc3c([nH]c4ccccc43)c(=O)n2-c2ccccc2F)no1	-1	7	-2	11	1	73*
Cc1ccc(-c2nn(-c3ccccc3)cc2/C=N/NC(=O)c2ccc(Br)o2)cc1	-1	4	6	49*	-5	-7
CC(C)c1ccc(C(=O)NNC(=O)c2ccncc2)cc1	-2	-9	-7	-4	-8	5
CCN(CC)S(=O)(=O)c1cc(C)c(C)cc1OCC(=O)NC1CCCC1	2	-4	7	1	-6	-8
Cc1cc(C)c(S(=O)(=O)/N=C2/C=C(Sc3ncn[nH]3)C(=O)c3ccccc32)cc1C	92*	14	-6	-11	-8	-15

Source: PubChem
